Experimental data taken from ChEMBL document CHEMBL1833923, “Effects of linker elongation in a series of N-(2-benzofuranylmethyl)-N'-(methoxyphenylalkyl)piperazine σ₁ receptor ligands” (Bioorg Med Chem Lett, 2011).
pKi: −log10 of the molar value.

Legend:
[1] = molecular target: 5-hydroxytryptamine receptor 2B (Homo sapiens, UniProt P41595); assay: Displacement of [3H]LSD from 5-HT2B after 1.5 hrs by liquid scintillation counting
[2] = Displacement of [3H]MK801 from PCP binding site of NMDA receptor at 10 uM after 1.5 hrs by liquid scintillation counting
[3] = molecular target: Sigma non-opioid intracellular receptor 1 (Rattus norvegicus, UniProt Q9R0C9); assay: Displacement of [3H](+)-pentazocine from sigma 1 receptor in rat brain homogenate after 2.5 hrs by liquid scintillation counting; format: tissue-based
How it was run: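 σ1 affinity by competition with [³H](+)-pentazocine in rat brain homogenate, following a modification of the Kovacs and Larson protocol. Ki determinations were run by the NIMH Psychoactive Drug Screening Program. Values are mean ± SEM from triplicate assays.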

[4] = Displacement of [3H]DTG from sigma 2 receptor in rat PC12 cells after 2 hrs by liquid scintillation counting; format: cell-based; details: pc-12
How it was run: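 σ2 affinity by competition with [³H]DTG in a PC12 cell preparation, following a modified Kovacs and Larson protocol. Ki determinations were run by the NIMH PDSP. Values are mean ± SEM of triplicate assays.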

PC-12 = assay: Selectivity ratio of Ki for sigma 2 receptor in rat PC12 cells to Ki for sigma 1 receptor in rat brain homogenates; format: cell-based
How it was run: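 Competition binding, done by the NIMH Psychoactive Drug Screening Program. σ1 Ki came from displacement of [³H](+)-pentazocine in rat brain homogenate, and σ2 Ki from displacement of [³H]DTG in a PC12 cell preparation. Ki values were mean with SEM from triplicate assays. The ratio is σ2 Ki divided by σ1 Ki.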

D(2) dopamine receptor [5] = molecular target: T1, D(2) dopamine receptor (Homo sapiens, UniProt P14416); assay: Displacement of [3H]N-methylspiperone from D2 after 1.5 hrs by liquid scintillation counting
D(2) dopamine receptor [6] = molecular target: T1, D(2) dopamine receptor; assay: Displacement of [3H]N-methylspiperone from D2 at 10 uM after 1.5 hrs by liquid scintillation counting

Chain of Sigma non-opioid intracellular receptor 1 (Q9R0C9 whole entry): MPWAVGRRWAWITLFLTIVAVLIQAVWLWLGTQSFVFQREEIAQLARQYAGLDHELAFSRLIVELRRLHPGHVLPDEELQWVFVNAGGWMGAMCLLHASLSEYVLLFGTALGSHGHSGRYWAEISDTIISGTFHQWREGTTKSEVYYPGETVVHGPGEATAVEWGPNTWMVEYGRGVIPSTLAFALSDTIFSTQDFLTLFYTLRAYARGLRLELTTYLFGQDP
T1 sequence (P14416 whole entry): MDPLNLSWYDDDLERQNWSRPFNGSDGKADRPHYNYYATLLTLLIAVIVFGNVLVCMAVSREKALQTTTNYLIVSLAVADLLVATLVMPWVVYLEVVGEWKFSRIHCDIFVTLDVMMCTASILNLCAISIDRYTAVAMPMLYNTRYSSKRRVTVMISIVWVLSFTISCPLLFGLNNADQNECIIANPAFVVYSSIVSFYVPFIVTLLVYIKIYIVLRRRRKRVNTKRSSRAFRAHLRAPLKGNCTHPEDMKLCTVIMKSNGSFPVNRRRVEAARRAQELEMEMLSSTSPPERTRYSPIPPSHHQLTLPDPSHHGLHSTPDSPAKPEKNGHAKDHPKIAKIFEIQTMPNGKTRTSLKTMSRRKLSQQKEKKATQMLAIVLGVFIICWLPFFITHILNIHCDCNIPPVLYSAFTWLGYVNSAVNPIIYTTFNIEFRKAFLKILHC
Chain of 5-hydroxytryptamine receptor 2B (P41595 whole entry): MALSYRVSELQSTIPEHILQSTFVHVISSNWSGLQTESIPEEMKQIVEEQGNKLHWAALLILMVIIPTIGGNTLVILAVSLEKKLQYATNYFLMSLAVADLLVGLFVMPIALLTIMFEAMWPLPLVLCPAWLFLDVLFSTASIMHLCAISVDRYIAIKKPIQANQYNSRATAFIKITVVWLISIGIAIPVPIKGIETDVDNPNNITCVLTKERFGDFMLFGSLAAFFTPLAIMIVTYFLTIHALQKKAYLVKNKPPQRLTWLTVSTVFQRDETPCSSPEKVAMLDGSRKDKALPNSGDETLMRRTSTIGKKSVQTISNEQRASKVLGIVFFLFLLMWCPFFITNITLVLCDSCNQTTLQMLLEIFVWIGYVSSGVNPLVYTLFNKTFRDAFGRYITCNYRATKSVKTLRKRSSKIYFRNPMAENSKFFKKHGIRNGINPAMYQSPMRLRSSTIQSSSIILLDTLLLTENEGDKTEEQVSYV

Row | pKi [1] | inhibition [2] [%] | pKi [3] | pKi (D(2) dopamine receptor [5]) | inhibition (D(2) dopamine receptor [6]) [%] | SMILES | pKi [4] | Ratio Ki (PC-12)
1 | 6.56 | < 50 | 8.38 | 7.05 |  | c1ccc(CCCCN2CCN(Cc3cc4ccccc4o3)CC2)cc1 | 7.74 | 4
2 | 6.46 | < 50 | 8.12 | 6.32 |  | COc1cccc(CCCCN2CCN(Cc3cc4ccccc4o3)CC2)c1 | 6.68 | 28
3 | 6.81 | < 50 | 8.51 | < 5.00 | < 50 | COc1ccc(CCCN2CCN(Cc3cc4ccccc4o3)CC2)cc1 | 6.86 | 45
4 | 6.54 | < 50 | 7.89 |  | < 50 | COc1cccc(CCN2CCN(Cc3cc4ccccc4o3)CC2)c1 | 7.85 | 1
5 | 6.45 | < 50 | 7.89 | 5.24 |  | COc1ccc(CCCCN2CCN(Cc3cc4ccccc4o3)CC2)cc1 | 7.06 | 7
6 | 6.33 | < 50 | 8.03 |  | < 50 | COc1ccc(CCN2CCN(Cc3cc4ccccc4o3)CC2)cc1 | 7.00 | 11
7 | 6.20 | < 50 | 8.08 | 5.23 |  | COc1ccccc1CCCN1CCN(Cc2cc3ccccc3o2)CC1 | 7.28 | 6
8 | 6.48 | < 50 | 7.80 | 6.36 |  | COc1ccccc1CCCCN1CCN(Cc2cc3ccccc3o2)CC1 | 6.89 | 8
9 | 6.61 | < 50 | 8.24 | 6.25 |  | COc1cccc(CCCN2CCN(Cc3cc4ccccc4o3)CC2)c1 | 7.40 | 7

Row | SMILES | pKi [1] | inhibition [2] [%] | pKi [3] | pKi (D(2) dopamine receptor [5]) | inhibition (D(2) dopamine receptor [6]) [%] | pKi [4] | Ratio Ki (PC-12)
10 | c1ccc(CCN2CCN(Cc3cc4ccccc4o3)CC2)cc1 | 6.51 | < 50 | 8.14 |  | < 50 | 6.88 | 18
11 | COc1ccccc1CCN1CCN(Cc2cc3ccccc3o2)CC1 | 6.92 | < 50 | 7.77 | 5.78 |  | 7.09 | 5
12 | c1ccc(CCCN2CCN(Cc3cc4ccccc4o3)CC2)cc1 | 6.83 | < 50 | 8.24 | 5.99 |  | 7.74 | 3
